# Published values collected from several papers.
# Compare with care: the assays were run in different laboratories.
Structure (SMILES),target or system,assay,test system,setting,quantity,result
COc1cc(Nc2nccc(-c3cnn4nc(OC)ccc34)n2)cc(C(F)(F)F)c1,SK-N-FI,"cell growth or viability, ATP luminescence",,,IC50,250 nM
C=CC(=O)N1CCC[C@@H](n2nc(-c3ccc(Oc4ccccc4)cc3)c3c(N)ncnc32)C1,Granta-519,"cell growth or viability, ATP luminescence",,72 h,GI50,10300 nM
C=C1CC[C@@H]2[C@](C)(CO)[C@H](O)CC[C@@]2(C)[C@@H]1C/C=C1/C(=O)OC[C@H]1O,unidentified human coronavirus,cytopathic effect,MRC5,"25 µM, 72 h",inhibition,58.4%
COC(=O)N[C@H](C(=O)N1CCC[C@H]1c1ncc(-c2ccc(-c3ccc(-c4cnc([C@@H]5CCCN5C(=O)[C@@H](NC(=O)OC)C(C)C)[nH]4)cc3)cc2)[nH]1)C(C)C,Hepatitis C virus,"viral replication, inhibitor","Huh-7, GETYPE2A",replicon,EC50,0.02 nM
COC(=O)N[C@H](C(=O)N1CCC[C@H]1C(=O)Nc1cccc(C#CC#Cc2cccc(NC(=O)[C@@H]3CCCN3C(=O)[C@@H](NC(=O)OC)C(C)C)c2)c1)C(C)C,Hepatitis C virus,"viral replication, inhibitor, luciferase",GETYPE4A,replicon,EC50,6.11 nM
CC1(C)OC[C@@]2(C)[C@H]3CC[C@@H]4CN(Cc5ccco5)[C@@H](C5=CCOC5=O)C[C@H]4[C@]3(C)CC[C@H]2O1,unidentified human coronavirus,cytopathic effect,MRC5,"25 µM, 72 h",inhibition,17.5%
CCOC(=O)N[C@H](CC(C)C)C(=O)N1CCC[C@H]1C(=O)Nc1cccc(C#CC#Cc2cccc(NC(=O)[C@@H]3CCCN3C(=O)[C@@H](CC(C)C)NC(=O)OCC)c2)c1,Hepatitis C virus,"viral replication, inhibitor, luciferase",GETYPE3A,replicon,EC50,> 10000 nM
Nc1nc(N)c2ncn([C@H]3O[C@H](CO)[C@@H](F)[C@@H]3F)c2n1,Hepatitis C virus,"viral replication, inhibitor",Huh-7,replicon,EC50,> 10000 nM
CC#CC(=O)N1CC[C@@H](n2cc(-c3ccc(Oc4c(F)cccc4F)cc3)c3c(N)n[nH]c(=O)c32)C1,Z-138,"cell growth or viability, ATP luminescence",,72 h,GI50,6960 nM
CC(=O)OC[C@@]1(C)[C@H]2CC[C@@H]3CN(Cc4ccccc4)[C@@H](C4=CCOC4=O)C[C@H]3[C@]2(C)CC[C@H]1OC(C)=O,unidentified human coronavirus,cytopathic effect,MRC5,"25 µM, 72 h",inhibition,82.4%
CCOC(=O)N[C@@H](CC(C)C)C(=O)N1CCC[C@H]1C(=O)Nc1ccc(C#CC#Cc2ccc(NC(=O)[C@@H]3CCCN3C(=O)[C@H](CC(C)C)NC(=O)OCC)cc2)cc1,Hepatitis C virus,"viral replication, inhibitor, luciferase","Huh-5-2, GETYPE1B","72 h, replicon",EC50,3210 nM
CC(C)CCN1C[C@H]2CC[C@@H]3[C@]4(C)COC(C)(C)O[C@@H]4CC[C@@]3(C)[C@@H]2C[C@@H]1C1=CCOC1=O,unidentified human coronavirus,cytopathic effect,MRC5,"25 µM, 72 h",inhibition,22%
CC(C)C[C@H](NC(=O)[C@H](Cc1ccccc1)NC(=O)c1cnccn1)B(O)O,DLD-1,"cell growth or viability, ATP luminescence",,,IC50,14 nM
